Experimental findings from ChEMBL document CHEMBL1154352, “Toll-like receptor 7 selective synthetic oligoribonucleotide agonists: synthesis and structure-activity relationship studies” (J Med Chem, 2009) are described below.

Calls of active or inactive are those of the source. No cut-off for these calls is given here.

In data set [1] the test system is PBMC. The experiment in a line: Immunomodulatory activity in human PBMC assessed as induction of IL12 at 100 ug/ml after 24 hrs. Type of data set: functional, cell-based. In a few lines:
(§1)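 Human PBMCs plated at 5 × 10^6 cells/mL; compounds dissolved in PBS added at various concentrations, 37 °C for 24 h. Supernatant cytokines/chemokines quantified with human Luminex multiplex kit.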

For data set [2], the target named is T1, Toll-like receptor 9 (Mus musculus) (UniProt Q9EQU3).
T1 sequence (whole entry): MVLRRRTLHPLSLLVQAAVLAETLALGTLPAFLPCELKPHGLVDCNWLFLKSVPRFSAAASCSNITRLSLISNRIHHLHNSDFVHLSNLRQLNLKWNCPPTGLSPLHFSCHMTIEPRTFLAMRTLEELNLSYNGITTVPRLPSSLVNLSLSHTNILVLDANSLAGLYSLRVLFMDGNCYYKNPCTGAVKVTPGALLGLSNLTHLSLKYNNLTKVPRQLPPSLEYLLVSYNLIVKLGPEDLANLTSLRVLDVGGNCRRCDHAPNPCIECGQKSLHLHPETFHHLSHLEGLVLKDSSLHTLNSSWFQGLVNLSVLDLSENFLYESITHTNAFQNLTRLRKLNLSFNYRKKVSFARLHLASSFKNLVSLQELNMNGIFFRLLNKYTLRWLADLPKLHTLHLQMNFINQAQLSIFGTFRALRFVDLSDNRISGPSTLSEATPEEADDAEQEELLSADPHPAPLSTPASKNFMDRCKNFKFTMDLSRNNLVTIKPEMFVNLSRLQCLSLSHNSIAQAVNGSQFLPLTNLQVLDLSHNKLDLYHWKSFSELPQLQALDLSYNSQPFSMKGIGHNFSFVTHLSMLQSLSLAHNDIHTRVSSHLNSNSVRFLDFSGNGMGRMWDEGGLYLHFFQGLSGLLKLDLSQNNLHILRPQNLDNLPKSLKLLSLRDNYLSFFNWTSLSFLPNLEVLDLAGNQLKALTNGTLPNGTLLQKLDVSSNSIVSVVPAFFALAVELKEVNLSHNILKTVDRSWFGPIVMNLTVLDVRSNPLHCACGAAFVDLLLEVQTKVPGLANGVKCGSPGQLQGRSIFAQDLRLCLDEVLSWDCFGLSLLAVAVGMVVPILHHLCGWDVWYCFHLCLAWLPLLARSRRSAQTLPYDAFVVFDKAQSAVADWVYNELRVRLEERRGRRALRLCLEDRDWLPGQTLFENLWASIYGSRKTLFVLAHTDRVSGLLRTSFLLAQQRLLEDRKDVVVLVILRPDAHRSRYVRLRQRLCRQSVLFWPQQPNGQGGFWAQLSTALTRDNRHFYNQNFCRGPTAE
The experiment in a line: Activation of mouse TLR9 expressed in HEK293 assessed as induction of NF-kappaB activity reporter gene assay. Type of data set: cell-based.

The test system of data set [3] is Splenocyte. The data set can be described thus: Immunomodulatory activity in C57BL/6 mouse splenocytes bearing TLR7 receptor assessed as IL12 release at 100 ug/ml after 24 hrs by ELISA. It is filed as functional, cell-based. In a few lines:
(§2)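 C57BL/6 splenocytes in RPMI 1640 with 10% FBS, penicillin/streptomycin, 2 mM L-glutamine, plated at 5 × 10^6 cells/mL; compounds in PBS added, 37 °C for 24 h. Supernatant IL-12 and IL-6 by ELISA; representative of three independent experiments.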
Background: An ELISA detects its analyte on a solid surface through an enzyme-linked reagent.

The target of data set [4] is T2, Toll-like receptor 8 (Homo sapiens) (UniProt Q9NR97).
T2 sequence (whole entry): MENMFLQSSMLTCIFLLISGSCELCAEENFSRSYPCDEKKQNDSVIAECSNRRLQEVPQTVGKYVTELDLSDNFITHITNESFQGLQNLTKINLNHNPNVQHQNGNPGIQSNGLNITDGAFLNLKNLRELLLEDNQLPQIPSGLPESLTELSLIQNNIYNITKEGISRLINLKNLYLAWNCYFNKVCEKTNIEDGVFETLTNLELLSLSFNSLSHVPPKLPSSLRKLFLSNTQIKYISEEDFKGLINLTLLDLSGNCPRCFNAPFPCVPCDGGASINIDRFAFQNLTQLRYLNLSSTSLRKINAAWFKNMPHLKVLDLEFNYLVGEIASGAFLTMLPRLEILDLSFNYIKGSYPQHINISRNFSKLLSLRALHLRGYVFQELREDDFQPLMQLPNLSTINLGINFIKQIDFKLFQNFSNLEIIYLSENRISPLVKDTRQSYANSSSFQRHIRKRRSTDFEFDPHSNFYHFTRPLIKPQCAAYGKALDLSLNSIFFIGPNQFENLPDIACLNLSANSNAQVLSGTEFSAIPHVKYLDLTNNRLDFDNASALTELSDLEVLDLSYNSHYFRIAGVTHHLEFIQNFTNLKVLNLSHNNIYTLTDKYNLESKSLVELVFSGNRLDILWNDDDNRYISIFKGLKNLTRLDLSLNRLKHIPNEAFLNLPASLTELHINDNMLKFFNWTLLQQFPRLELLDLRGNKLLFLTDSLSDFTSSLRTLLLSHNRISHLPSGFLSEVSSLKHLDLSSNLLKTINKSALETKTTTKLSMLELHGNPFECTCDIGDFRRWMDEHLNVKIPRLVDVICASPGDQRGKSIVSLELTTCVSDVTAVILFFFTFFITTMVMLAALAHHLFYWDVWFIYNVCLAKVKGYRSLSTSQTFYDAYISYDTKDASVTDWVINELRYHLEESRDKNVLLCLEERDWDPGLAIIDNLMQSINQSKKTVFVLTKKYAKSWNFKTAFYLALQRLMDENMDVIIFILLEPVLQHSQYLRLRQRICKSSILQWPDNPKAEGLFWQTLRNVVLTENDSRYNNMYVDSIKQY
The data set can be described thus: Activation of human TLR8 expressed in HEK293XL assessed as fold induction of NF-kappaB activity at 50 ug/ml after 18 hrs by reporter gene assay relative to control. In a few lines:
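HEK293 cells stably expressing human TLR7 or TLR8, transiently transfected with SEAP reporter plasmid; medium replaced, SIMRA compounds added, 18 h incubation. Supernatant SEAP measured by QuantiBlue; expressed as fold increase in NF-κB activity over PBS control. Tabulated data at 50 μg/mL, representative of three independent experiments.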
(In general: Reporter assays use an easily measured gene product as a stand-in for the process of interest.)

The test system of data set [5] is Splenocyte. The data set can be described thus: Immunomodulatory activity in C57BL/6 mouse splenocytes bearing TLR7 receptor assessed as IL6 release at 100 ug/ml after 24 hrs by ELISA. Type of data set: functional, cell-based. In a few lines: as §2
Data set [6] relates to PBMC. The experiment in a line: Immunomodulatory activity in human PBMC assessed as induction of TNFalpha at 100 ug/ml after 24 hrs. It is filed as functional, cell-based. In a few lines: as §1
Data set [7] in a line: Metabolic stability in human serum assessed as full length product remaining after 10 mins by HPLC. It is filed as ADME, cell-free. Particulars: read-out: Stability. In a few lines: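 About 0.5 A260 units compound in 1% human serum in PBS, 37 °C; aliquot taken at 10 min, analysed by anion-exchange HPLC for percent intact full-length product.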
In data set [8] the target is Toll-like receptor 3 (Homo sapiens) (UniProt O15455). The data set can be described thus: Activation of human TLR3 expressed in HEK293 assessed as induction of NF-kappaB activity reporter gene assay. It is filed as cell-based.
Sequence of Toll-like receptor 3 (Homo sapiens) (O15455 whole entry): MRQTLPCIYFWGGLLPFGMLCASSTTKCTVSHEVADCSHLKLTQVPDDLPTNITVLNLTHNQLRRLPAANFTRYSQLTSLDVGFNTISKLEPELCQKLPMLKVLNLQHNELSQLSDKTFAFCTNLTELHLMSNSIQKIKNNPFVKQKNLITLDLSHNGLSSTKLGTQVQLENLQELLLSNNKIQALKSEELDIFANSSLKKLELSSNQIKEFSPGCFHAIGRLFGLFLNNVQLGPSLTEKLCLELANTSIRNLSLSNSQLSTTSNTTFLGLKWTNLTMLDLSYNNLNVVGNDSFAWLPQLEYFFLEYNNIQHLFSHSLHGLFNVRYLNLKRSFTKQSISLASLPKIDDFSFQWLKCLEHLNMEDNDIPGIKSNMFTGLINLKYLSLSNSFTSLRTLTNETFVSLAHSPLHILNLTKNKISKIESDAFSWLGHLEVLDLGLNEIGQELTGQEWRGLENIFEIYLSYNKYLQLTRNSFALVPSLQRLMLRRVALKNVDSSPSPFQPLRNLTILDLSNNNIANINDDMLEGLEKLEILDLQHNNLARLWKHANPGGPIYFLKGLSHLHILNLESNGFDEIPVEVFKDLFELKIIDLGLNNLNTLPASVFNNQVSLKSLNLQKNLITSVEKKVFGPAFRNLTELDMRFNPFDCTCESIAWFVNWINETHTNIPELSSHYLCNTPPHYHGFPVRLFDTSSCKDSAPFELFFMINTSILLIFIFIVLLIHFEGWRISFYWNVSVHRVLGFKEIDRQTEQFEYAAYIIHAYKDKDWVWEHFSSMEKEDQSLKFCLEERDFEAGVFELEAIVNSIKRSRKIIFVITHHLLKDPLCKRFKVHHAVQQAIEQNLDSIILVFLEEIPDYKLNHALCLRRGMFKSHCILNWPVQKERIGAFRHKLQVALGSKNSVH
The test system of data set [9] is PBMC. The experiment in a line: Immunomodulatory activity in human PBMC assessed as induction of IFN-alpha at 100 ug/ml after 24 hrs.

For the compound `Nc1ccn([C@@H]2O[C@H](COP(=O)(S)O[C@H]3[C@@H](O)[C@H](n4cnc5c(N)ncnc54)O[C@@H]3CO)[C@@H](OP(=O)(S)OC[C@H]3O[C@@H](n4ccc5c(=O)[nH]c(N)nc54)[C@H](O)[C@@H]3OP(=O)(S)OC[C@H]3O[C@@H](n4ccc(N)nc4=O)[C@H](O)[C@@H]3OP(=O)(S)OC[C@H]3O[C@@H](n4ccc(=O)[nH]c4=O)[C@H](O)[C@@H]3OP(=O)(S)OC[C@H]3O[C@@H](n4ccc5c(=O)[nH]c(N)nc54)[C@H](O)[C@@H]3OP(=O)(S)OC[C@H]3O[C@@H](n4cnc5c(N)ncnc54)[C@H](O)[C@@H]3OP(=O)(S)OC[C@H]3O[C@@H](n4ccc5c(=O)[nH]c(N)nc54)[C@H](O)[C@@H]3OP(=O)(S)OC[C@H]3O[C@@H](n4ccc(N)nc4=O)[C@H](O)[C@@H]3OP(=O)(S)OC[C@H]3O[C@@H](n4ccc(=O)[nH]c4=O)[C@H](O)[C@@H]3OP(=O)(S)OC[C@H]3O[C@@H](n4ccc(=O)[nH]c4=O)[C@H](O)[C@@H]3OP(=O)(S)OCC(O)COP(=O)(S)O[C@H]3[C@@H](O)[C@H](n4ccc(=O)[nH]c4=O)O[C@@H]3COP(=O)(S)O[C@H]3[C@@H](O)[C@H](n4ccc(=O)[nH]c4=O)O[C@@H]3COP(=O)(S)O[C@H]3[C@@H](O)[C@H](n4ccc(N)nc4=O)O[C@@H]3COP(=O)(S)O[C@H]3[C@@H](O)[C@H](n4ccc5c(=O)[nH]c(N)nc54)O[C@@H]3COP(=O)(S)O[C@H]3[C@@H](O)[C@H](n4cnc5c(N)nc(N)nc54)O[C@@H]3COP(=O)(S)O[C@H]3[C@@H](O)[C@H](n4ccc5c(=O)[nH]c(N)nc54)O[C@@H]3COP(=O)(S)O[C@H]3[C@@H](O)[C@H](n4ccc(=O)[nH]c4=O)O[C@@H]3COP(=O)(S)O[C@H]3[C@@H](O)[C@H](n4ccc(N)nc4=O)O[C@@H]3COP(=O)(S)O[C@H]3[C@@H](O)[C@H](n4ccc5c(=O)[nH]c(N)nc54)O[C@@H]3COP(=O)(S)O[C@H]3[C@@H](O)[C@H](n4ccc(N)nc4=O)O[C@@H]3COP(=O)(S)O[C@H]3[C@@H](O)[C@H](n4cnc5c(N)ncnc54)O[C@@H]3CO)[C@H]2O)c(=O)n1` (stereo partly drawn), the Activity with PBMC [1] stood at 2240 pg/mL; in the data set with PBMC [6], 1410 pg/mL. Also, the result in data set [2] and in [8] was inactive. For the same compound, the result in the data set on Splenocyte [3] and in the data set with Splenocyte [5] was Active. The fold change (FC) in data set [4] is 0.9. Besides, in data set [7], the remaining at 10 min is 78%. Further, in the data set with PBMC [9], the IFN-alpha is 188 pg/mL.
As for `Nc1ccn([C@@H]2O[C@H](COP(=O)(S)O[C@H]3[C@@H](O)[C@H](n4cnc5c(N)ncnc54)O[C@@H]3COP(=O)(S)O[C@H]3[C@@H](O)[C@H](n4cnc5c(N)ncnc54)O[C@@H]3CO)[C@@H](OP(=O)(S)OC[C@H]3O[C@@H](n4ccc(=O)[nH]c4=O)[C@H](O)[C@@H]3OP(=O)(S)OC[C@H]3O[C@@H](n4ccc5c(=O)[nH]c(N)nc54)[C@H](O)[C@@H]3OP(=O)(S)OC[C@H]3O[C@@H](n4cnc5c(N)ncnc54)[C@H](O)[C@@H]3OP(=O)(S)OC[C@H]3O[C@@H](n4ccc(N)nc4=O)[C@H](O)[C@@H]3OP(=O)(S)OC[C@H]3O[C@@H](n4ccc5c(=O)[nH]c(N)nc54)[C@H](O)[C@@H]3OP(=O)(S)OC[C@H]3O[C@@H](n4ccc(N)nc4=O)[C@H](O)[C@@H]3OP(=O)(S)OC[C@H]3O[C@@H](n4ccc(=O)[nH]c4=O)[C@H](O)[C@@H]3OP(=O)(S)OC[C@H]3O[C@@H](n4ccc5c(=O)[nH]c(N)nc54)[C@H](O)[C@@H]3OP(=O)(S)OCC(O)COP(=O)(S)O[C@H]3[C@@H](O)[C@H](n4ccc5c(=O)[nH]c(N)nc54)O[C@@H]3COP(=O)(S)O[C@H]3[C@@H](O)[C@H](n4ccc(=O)[nH]c4=O)O[C@@H]3COP(=O)(S)O[C@H]3[C@@H](O)[C@H](n4ccc(N)nc4=O)O[C@@H]3COP(=O)(S)O[C@H]3[C@@H](O)[C@H](n4ccc5c(=O)[nH]c(N)nc54)O[C@@H]3COP(=O)(S)O[C@H]3[C@@H](O)[C@H](n4ccc(N)nc4=O)O[C@@H]3COP(=O)(S)O[C@H]3[C@@H](O)[C@H](n4cnc5c(N)ncnc54)O[C@@H]3COP(=O)(S)O[C@H]3[C@@H](O)[C@H](n4ccc5c(=O)[nH]c(N)nc54)O[C@@H]3COP(=O)(S)O[C@H]3[C@@H](O)[C@H](n4ccc(=O)[nH]c4=O)O[C@@H]3COP(=O)(S)O[C@H]3[C@@H](O)[C@H](n4ccc(N)nc4=O)O[C@@H]3COP(=O)(S)O[C@H]3[C@@H](O)[C@H](n4cnc5c(N)ncnc54)O[C@@H]3COP(=O)(S)O[C@H]3[C@@H](O)[C@H](n4cnc5c(N)ncnc54)O[C@@H]3CO)[C@H]2O)c(=O)n1` (stereo partly drawn), the Activity with PBMC [1] came to 154 pg/mL; in the data set with PBMC [6] it was 0 pg/mL. Further, the result in data set [2] and in data set [8] was inactive. For the same compound, the result in the data set with Splenocyte [3] and in the data set with Splenocyte [5] was Active. For the same compound, the fold change (FC) in data set [4] came to 0.4. Further, in [7], the remaining at 10 min stood at 84%. For the same compound, the IFN-alpha in the data set with PBMC [9] turned out to be 0 pg/mL.
